The subject of assay [1] is Mus musculus. Description: Antinociceptive activity in Swiss Albino mouse at 20 mg/kg, po by hot plate assay measured as licking latency. More on the design: unit: s. The format is functional. An outline of the steps: (§1)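 Oral dosing in saline or 1% CMC. Mice placed on a surface held at 52.5 ± 0.1 °C; paw-licking latency (s) timed before treatment and at intervals up to 60 min afterwards. Mice with pretest latency below 12 or above 18 s were excluded. Cutoff 45 s.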

Assay [2] relates to Mus musculus. Description: Antinociceptive activity in Swiss Albino mouse at 20 mg/kg, po by writhing test measured as number of writhes. The assay is classed as functional. An outline of the steps:
(§2)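 Drugs dosed orally 30 min before test, in saline or 1% CMC suspension; yohimbine arm included. 0.6% acetic acid (10 mL/kg) injected i.p., and abdominal constrictions counted for 10 min from 5 min after injection. Values are means of at least two experiments, compared with CMC-treated mice.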

Assay [3] has as its system Mus musculus. Description: Antagonist effect on compound A-induced antinociception in Swiss Albino mouse at 10 mg/kg, ip. The format is functional. Particulars: route intraperitoneal. The method in brief: (§3)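 Mice given antagonist i.p. (yohimbine 3 mg/kg, BRL-44408 1 mg/kg, ARC-239 10 mg/kg) plus compound A 1 mg/kg s.c., or antagonist plus vehicle. Abdominal constriction test: 0.6% acetic acid (10 mL/kg) i.p., stretching movements counted for 10 min beginning 5 min after injection. Groups of 10-15 mice, compared with saline/CMC controls.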

Assay [4] deals with Mus musculus. Description: Antinociceptive activity in Swiss Albino mouse at 5 mg/kg, po by writhing test measured as number of writhes. The format is functional. An outline of the steps:
as §2

For assay [5], the system named is Mus musculus. Kind of assay: Antinociceptive activity in Swiss Albino mouse at 30 mg/kg, po by hot plate assay measured as licking latency. The assay is classed as functional. The method in brief:
as §1

The test system of assay [6] is Mus musculus. Kind of assay: Antinociceptive activity in Swiss Albino mouse at 30 mg/kg, po by writhing test measured as number of writhes. The assay is classed as functional. An outline of the steps: as §2
The species named for assay [7] is Mus musculus. Kind of assay: Impairment in mouse rotarod test. The format is functional, organism-based.
Assay [8] concerns the target Norepinephrine transporter (Rattus norvegicus, UniProt Q9WTR4). Description: Inhibition of [3H]noradrenaline uptake in Sprague-Dawley rat brain synaptosomes. The assay is classed as functional, subcellular. The method in brief: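 Rat frontal cortex synaptosomes prepared on a sucrose gradient and resuspended in Krebs-type buffer, pH 7.4, with 0.01 mM pargyline. Preincubated 5 min at 37 °C with or without drug, then [3H]-NE added for 6 min. Samples filtered and counted. Active uptake taken as accumulation at 37 °C minus accumulation at 0 °C.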

Assay [9] has as its system Cerebral cortex. Kind of assay: Increase in noradrenaline release in Sprague-Dawley rat cortical membranes. The assay is classed as functional.
For assay [10], the system named is Mus musculus. Description: Antinociceptive activity in Swiss Albino mouse at 1 mg/kg, sc by abdominal constriction assay. The assay is classed as functional, Abdomen. Particulars: route subcutaneous. The method in brief: (§4)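 Acetic acid writhing in mice: 0.6% acetic acid at 10 mL/kg i.p., with stretching movements counted over 10 min starting 5 min after injection. Compound A 1 mg/kg s.c. or antagonists i.p. Drugs in 0.9% saline or dispersed in 1% carboxymethylcellulose. Groups of 10-15 mice, compared against saline/CMC controls.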

Assay [11] has as its target T1, Alpha-2A adrenergic receptor (Rattus norvegicus, UniProt P22909).
T1 sequence (P22909 whole entry): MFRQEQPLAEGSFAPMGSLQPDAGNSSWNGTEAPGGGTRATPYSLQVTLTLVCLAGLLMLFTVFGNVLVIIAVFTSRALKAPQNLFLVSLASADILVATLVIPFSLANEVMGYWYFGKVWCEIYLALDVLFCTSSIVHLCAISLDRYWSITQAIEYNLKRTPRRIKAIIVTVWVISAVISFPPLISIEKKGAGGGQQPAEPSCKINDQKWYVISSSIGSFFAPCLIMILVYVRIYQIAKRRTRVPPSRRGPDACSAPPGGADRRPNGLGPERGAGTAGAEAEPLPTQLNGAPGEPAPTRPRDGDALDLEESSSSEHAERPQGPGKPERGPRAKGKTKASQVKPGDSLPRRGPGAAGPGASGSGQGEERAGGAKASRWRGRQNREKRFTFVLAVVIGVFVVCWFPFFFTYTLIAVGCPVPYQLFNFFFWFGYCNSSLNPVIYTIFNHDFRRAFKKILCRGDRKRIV
Description: Binding affinity to adrenergic alpha-2A receptor in Sprague-Dawley rat cortical membranes.

In assay [12] the test system is Mus musculus. Description: Antinociceptive activity in Swiss Albino mouse at 10 mg/kg, po by writhing test measured as number of writhes. The assay is classed as functional. The method in brief:
as §2

In assay [13] the test system is Mus musculus. Description: Antinociceptive activity in Swiss Albino mouse at 3 mg/kg, ip by abdominal constriction assay. The assay is classed as functional, Abdomen. The following applies: route intraperitoneal. The method in brief: as §4
Assay [14] has as its system Mus musculus. Description: Antagonist effect on compound A-induced antinociception in Swiss Albino mouse at 3 mg/kg, ip. The format is functional. The following applies: route intraperitoneal. An outline of the steps: as §3
The subject of assay [15] is Mus musculus. Kind of assay: Antinociceptive activity in Swiss Albino mouse at 3 mg/kg, po by writhing test measured as number of writhes in presence of yohimbine. The assay is classed as functional.
Assay [16] deals with Mus musculus. Description: Antinociceptive activity in Swiss Albino mouse at 3 mg/kg, po by hot plate assay measured as licking latency. The format is functional. The method in brief:
as §1

Assay [17] relates to Mus musculus. Kind of assay: Antinociceptive activity in Swiss Albino mouse at 1 mg/kg, ip by abdominal constriction assay. The assay is classed as functional, Abdomen. Particulars: route intraperitoneal. An outline of the steps: as §4
Assay [18] has as its system Mus musculus. Description: Antagonist effect on compound A-induced antinociception in Swiss Albino mouse at 1 mg/kg, ip. The following applies: route intraperitoneal. The format is functional. The method in brief: as §3
Assay [19] deals with Mus musculus. Description: Antinociceptive activity in Swiss Albino mouse at 20 mg/kg, po by writhing test measured as number of writhes in presence of yohimbine. The format is functional. An outline of the steps: as §2

Values joined by “and” are separate entries in the source; they are usually repeats but may differ in a detail not shown here. Equal entries are not always repeated. Active and inactive are the calls of the source.

Sequence of Norepinephrine transporter (Q9WTR4 whole entry): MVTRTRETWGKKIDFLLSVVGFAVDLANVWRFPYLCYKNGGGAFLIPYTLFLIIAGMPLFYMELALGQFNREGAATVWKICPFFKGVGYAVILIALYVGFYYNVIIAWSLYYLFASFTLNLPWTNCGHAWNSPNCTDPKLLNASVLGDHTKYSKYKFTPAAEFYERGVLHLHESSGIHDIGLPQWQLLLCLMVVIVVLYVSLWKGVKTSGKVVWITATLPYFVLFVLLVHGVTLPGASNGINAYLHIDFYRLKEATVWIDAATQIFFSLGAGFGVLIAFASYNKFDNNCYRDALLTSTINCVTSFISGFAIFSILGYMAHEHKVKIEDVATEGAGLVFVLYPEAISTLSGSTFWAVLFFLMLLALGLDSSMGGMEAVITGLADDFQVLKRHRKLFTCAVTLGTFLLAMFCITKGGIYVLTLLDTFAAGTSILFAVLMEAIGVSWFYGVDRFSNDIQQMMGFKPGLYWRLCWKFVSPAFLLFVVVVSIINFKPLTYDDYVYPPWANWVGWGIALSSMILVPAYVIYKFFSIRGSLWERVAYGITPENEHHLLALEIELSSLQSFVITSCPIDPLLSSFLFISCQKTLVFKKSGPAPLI

Take `Cc1noc2c(-c3ccccc3N)nn(CCCN3CCN(c4cccc(Cl)c4)CC3)c(=O)c12`: the Activity in assay [1] was 16.5; in [2], 28.
Turning to `COc1ccccc1N1CCN(CCN2C(=O)c3ccccc3C(C)(C)C2=O)CC1`, the Activity in assay [3] is given as 9.6.
In turn, `Cc1onc2c(=O)n(CCCN3CCN(c4cccc(Cl)c4)CC3)nc(-c3cccs3)c12` had an Activity in assay [2] of 16.2.
`Cc1nn(CCCN2CCN(c3cccc(Cl)c3)CC2)c(=O)c2nn(-c3ccccc3)c(C)c12` gave an Activity in assay [2] of 10.3.
Compound `Cc1noc2cnn(CCCCN3CCN(c4cccc(Cl)c4)CC3)c(=O)c12` displayed an Activity in [4] of 27.2.
Consider `Cc1noc2c(-c3ccccc3)nn(CCCN3CCN(c4ccccn4)CC3)c(=O)c12`, for which the Activity in assay [5] is 15.1; in assay [6], 30.2.
On the same counts, the results for `Cc1noc2c(-c3ccccc3)nn(CCCN3CCN(c4ccc(F)cc4)CC3)c(=O)c12` are 17.6 and 39.2.
As for `O=C1c2ccccc2C(=O)N1CCCN1CCN(c2cccc(Cl)c2)CC1`, the Activity worked out at 16.2 in assay [1] and 34.9 in [2].
The compound `O=c1c2ccccc2cnn1CCCCN1CCN(c2cccc(Cl)c2)CC1` showed an Activity in assay [2] of 28.5.
For the compound `Cc1noc2c(-c3ccccc3)nn(CCCN3CCN(c4cccc(Cl)c4)CC3)c(=O)c12`, in assay [7], the result was inactive. For the same compound, inhibition in assay [8] was half-maximal at 130 nM (IC50). Besides, the results for the Activity result in assay [9] and in assay [10] were “Dose-dependent effect” and 11.6, respectively. This compound also returned a Ki in assay [11] above 1000 nM.
The compound `Cc1cc(C)c2c(-c3ccccc3)nn(CCCN3CCN(c4cccc(Cl)c4)CC3)c(=O)c2n1` registered an Activity in assay [2] of 18.
Compound `N#Cc1cccc(N2CCN(CCCn3ncc4ccccc4c3=O)CC2)c1` came in with an Activity in assay [12] of 17.2.
In turn, `Cc1noc2c(-c3ccccc3)nn(CC(C)CN3CCN(c4cccc(Cl)c4)CC3)c(=O)c12` (centres undefined) gave an Activity in [2] of 35.5.
For the compound `COC(=O)[C@@H]1[C@H]2C[C@H]3c4[nH]c5ccccc5c4CCN3C[C@@H]2CC[C@@H]1O` [YOHIMBINE], the Activity in [13] is on record as 28.5; in assay [14] it was 27.8; in [15] it was 35.9; in [16] it was 15.8.
Consider `CC1c2ccccc2CN1CC1=NCCN1` (centres undefined), for which the results for the Activity in assay [17] and in [18] were 32.9 and 33.4, respectively.
Regarding `Cc1noc2c(-c3ccc([N+](=O)[O-])cc3)nn(CCCN3CCN(c4cccc(Cl)c4)CC3)c(=O)c12`, the Activity in assay [2] came out at 26.8.
`Cc1noc2c(-c3ccccc3)nn(CCCCN3CCN(c4cccc(Cl)c4)CC3)c(=O)c12` returned an Activity in [2] of 30.6.
`Cc1noc2c(-c3ccccc3[N+](=O)[O-])nn(CCCN3CCN(c4cccc(Cl)c4)CC3)c(=O)c12` came in with an Activity in assay [2] of 31.7.
In the case of `O=c1c2ccccc2cnn1CCCN1CCN(c2ccc(Cl)cc2)CC1`, the Activity in assay [2] stood at 23.9.
With `Cc1noc2c(-c3ccccc3)nn(CCN3CCN(c4cccc(Cl)c4)CC3)c(=O)c12`, the values for the Activity in assay [1], in assay [19] and in [2] were 15.4, 37.2 and 23.6, respectively.
In turn, `Cc1noc2c(-c3ccccc3)nnc(SCCCN3CCN(c4ccc(F)cc4)CC3)c12` displayed an Activity in assay [2] of 28.6.
As for `Cc1noc2c(-c3ccccc3)nn(CCCN3CCN(c4ccc(Cl)cc4)CC3)c(=O)c12`, the Activity in [2] worked out at 27.1.
`Cc1noc2c(-c3ccccc3)nn(CCC(=O)N3CCN(c4cccc(Cl)c4)CC3)c(=O)c12`: the Activity was 41.3 in assay [19] and 22.1 in assay [2].
In the case of `O=C1c2ccccc2C(=O)N1CCN1CCN(c2ccc(F)cc2)CC1`, the Activity in [19] was determined as 37.9; in assay [2], 22.6.
In the case of `CC(CN1CCN(c2cccc(Cl)c2)CC1)Cn1ncc2ccccc2c1=O` (centres undefined), the Activity in assay [2] was determined as 36.7.
On to `O=C1c2ccccc2C(=O)N1CCCN1CCN(c2ccc(F)cc2)CC1`, for which the Activity in assay [1] is recorded as 36.5; in assay [2] it was 19.4.
Take `Cc1noc2c(-c3ccccc3)nn(CCC(=O)N3CCN(c4ccc(Cl)cc4)CC3)c(=O)c12`: the Activity amounted to 17.2 in assay [1], 45.4 in assay [19] and 23.5 in assay [2].
With `O=c1c2ccccc2cnn1CCCN1CCN(c2cccc(Cl)c2)CC1`, the Activity was 28 and 83% in [1] (20 mg/kg); 31.8 in assay [19]; 8.2 in assay [2].
As to `CCOC(=O)CCn1nc(-c2ccccc2)c2onc(C)c2c1=O`, the figures for the Activity in assay [1] and in [2] were 17.4 and 32.7, respectively.
As to `Cc1noc2cnn(CCCN3CCN(c4cccc(Cl)c4)CC3)c(=O)c12`, the Activity in assay [1] was 27.7; in assay [19], 27.4; in assay [2] it was 11.9.

The values are drawn from ChEMBL document CHEMBL1138852, “Arylpiperazinylalkylpyridazinones and analogues as potent and orally active antinociceptive agents: synthesis and studies on mechanism of action” (J Med Chem, 2006).
